# Published values pooled from the literature.
# Target: Ephrin type-B receptor 4 (EPHB4, Homo sapiens, UniProt P54760)
# One construct used (P54760 16-987): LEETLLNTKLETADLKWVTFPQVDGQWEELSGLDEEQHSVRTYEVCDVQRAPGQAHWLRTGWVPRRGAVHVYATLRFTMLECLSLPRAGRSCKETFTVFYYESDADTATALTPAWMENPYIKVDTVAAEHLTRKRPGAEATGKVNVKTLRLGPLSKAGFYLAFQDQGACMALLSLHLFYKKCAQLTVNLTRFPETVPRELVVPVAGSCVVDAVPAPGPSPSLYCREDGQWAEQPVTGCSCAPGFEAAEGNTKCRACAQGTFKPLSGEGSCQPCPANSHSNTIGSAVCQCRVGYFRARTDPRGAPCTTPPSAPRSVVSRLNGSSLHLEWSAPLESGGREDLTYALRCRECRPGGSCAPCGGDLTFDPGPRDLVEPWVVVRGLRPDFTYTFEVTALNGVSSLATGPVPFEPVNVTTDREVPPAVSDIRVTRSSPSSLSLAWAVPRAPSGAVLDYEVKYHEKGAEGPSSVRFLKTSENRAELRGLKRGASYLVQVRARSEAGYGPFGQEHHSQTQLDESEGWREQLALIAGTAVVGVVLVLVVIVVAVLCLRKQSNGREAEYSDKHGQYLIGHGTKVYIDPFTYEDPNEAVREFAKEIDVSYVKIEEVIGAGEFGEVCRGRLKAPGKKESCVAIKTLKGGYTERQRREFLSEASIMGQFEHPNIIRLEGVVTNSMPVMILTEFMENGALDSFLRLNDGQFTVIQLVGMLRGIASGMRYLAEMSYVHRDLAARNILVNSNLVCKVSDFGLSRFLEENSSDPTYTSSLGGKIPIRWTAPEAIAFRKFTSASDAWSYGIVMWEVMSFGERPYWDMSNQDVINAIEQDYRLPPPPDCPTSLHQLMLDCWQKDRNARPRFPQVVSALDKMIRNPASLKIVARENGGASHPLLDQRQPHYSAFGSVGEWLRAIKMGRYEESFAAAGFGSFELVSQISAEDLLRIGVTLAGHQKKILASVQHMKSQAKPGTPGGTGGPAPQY
SMILES,observed,action,method,concentration,measurement,value
N#CC1(c2ccccn2)CCN(Cc2cc(C(=O)O)c(=O)n3ccccc23)CC1,cell-free assay,,competition with immobilised ligand,1 µM,remaining binding,83%
COc1cc(Nc2ncc(F)c(Nc3ccc4c(n3)NC(=O)C(C)(C)O4)n2)cc(OC)c1OC,binding,,competition with immobilised ligand,10 µM,inhibition,50%
COc1ncccc1-c1cnn2ccc(N3CCN(C(=O)OC(C)C)CC3)nc12,binding,,competition with immobilised ligand,1 µM,remaining binding,100%
Cn1cncc1[C@](O)(COc1ccc(C#N)cc1-c1ccc(OC(F)(F)F)cc1)c1ccc(C#N)cc1,cell-free assay,,competition with immobilised ligand,1 µM,remaining binding,98%
C#Cc1n[nH]c2c(-c3cn([C@@H](C)c4ccccc4)c(=O)[nH]c3=O)cc(F)cc12,enzyme activity,inhibitor,,0.1 µM,inhibition,1.4%
Cn1cc(-c2cccc(N3CCc4c(sc5c4CC(C)(C)C5)C3=O)c2CO)cc(Nc2ccncn2)c1=O,enzyme activity,inhibitor,,1 µM,inhibition,0%
Cc1nn(C)cc1-c1nc2c(N3CCN(Cc4ccc(Cl)cc4)CC3)c(Cl)cnc2[nH]1,binding,,competition with immobilised ligand,1 µM,remaining binding,100%
O=c1[nH]c2ccccc2n1C1CCN(Cc2ccc(-c3[nH]c4cc5ncnc5cc4nc3-c3ccccc3)cc2)CC1,cell-free assay,,,0.5 µM,remaining signal,96.4%
C#Cc1n[nH]c2c(-c3cn([C@@H](C)c4ccccn4)c(=O)[nH]c3=O)cc(F)cc12,enzyme activity,inhibitor,,0.1 µM,inhibition,5.5%
Cn1cc(-c2cc(F)cc(N3CCn4c(cc5c4CCCC5)C3=O)c2CO)cc(Nc2ccc(N3CCN(C4COC4)CC3)cn2)c1=O,enzyme activity,inhibitor,,0.1 µM,inhibition,8%
